Reference: ChEMBL document CHEMBL1154321, “Benzoxazole piperidines as selective and potent somatostatin receptor subtype 5 antagonists” (Bioorg Med Chem Lett, 2009)
≈ marks a conversion by molar mass, not a printed value.

How the values were obtained:
[1] = target: Somatostatin receptor type 2 (Homo sapiens, UniProt P30874); assay: Displacement of SST14 from human recombinant SST2 receptor
In short: (§1)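 Membranes prepared by sonication from cells expressing the SST receptor subtype, incubated with radiolabeled 11-Tyr SST-14 tracer and test compound at varying concentrations; non-labeled SST-14 defined non-specific binding. Incubation stopped by glass-fiber filtration, bound radioactivity counted; IC50 for half-maximal binding inhibition estimated and Ki derived.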

[2] = target: Somatostatin receptor type 4 (Homo sapiens, UniProt P31391); assay: Displacement of SST14 from human recombinant SST4 receptor; in short: as §1
Chain of Somatostatin receptor type 4 (P31391 whole entry): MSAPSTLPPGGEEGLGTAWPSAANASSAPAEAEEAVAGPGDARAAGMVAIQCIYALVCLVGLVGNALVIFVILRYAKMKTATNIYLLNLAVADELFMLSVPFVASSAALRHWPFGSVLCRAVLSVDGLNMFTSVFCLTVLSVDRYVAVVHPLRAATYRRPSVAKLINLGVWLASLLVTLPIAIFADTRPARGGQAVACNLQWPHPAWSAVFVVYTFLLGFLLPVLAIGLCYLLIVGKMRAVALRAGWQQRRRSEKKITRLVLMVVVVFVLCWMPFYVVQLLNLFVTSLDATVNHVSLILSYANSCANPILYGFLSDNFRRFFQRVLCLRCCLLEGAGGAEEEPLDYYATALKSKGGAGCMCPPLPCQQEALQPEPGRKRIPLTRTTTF

[3] = target: Somatostatin receptor type 3 (Homo sapiens, UniProt P32745); assay: Displacement of SST14 from human recombinant SST3 receptor; in short: as §1
Chain of Somatostatin receptor type 3 (P32745 whole entry): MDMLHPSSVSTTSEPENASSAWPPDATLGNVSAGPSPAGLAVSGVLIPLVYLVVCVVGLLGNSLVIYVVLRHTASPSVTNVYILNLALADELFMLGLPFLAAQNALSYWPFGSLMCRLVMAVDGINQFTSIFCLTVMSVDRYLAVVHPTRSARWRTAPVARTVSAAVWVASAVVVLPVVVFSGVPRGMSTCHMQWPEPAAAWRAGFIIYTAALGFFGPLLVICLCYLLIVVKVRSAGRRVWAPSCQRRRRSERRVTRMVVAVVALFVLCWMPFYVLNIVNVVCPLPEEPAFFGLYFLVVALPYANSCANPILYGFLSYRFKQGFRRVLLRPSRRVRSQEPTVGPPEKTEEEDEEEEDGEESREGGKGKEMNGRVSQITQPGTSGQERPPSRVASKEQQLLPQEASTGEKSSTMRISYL

[4] = target: Somatostatin receptor type 5 (Homo sapiens, UniProt P35346); assay: Displacement of SST14 from human recombinant SST5 receptor expressed in CHO cells by radioligand binding assay; format: cell-based; in short: as §1
Chain of Somatostatin receptor type 5 (P35346 whole entry): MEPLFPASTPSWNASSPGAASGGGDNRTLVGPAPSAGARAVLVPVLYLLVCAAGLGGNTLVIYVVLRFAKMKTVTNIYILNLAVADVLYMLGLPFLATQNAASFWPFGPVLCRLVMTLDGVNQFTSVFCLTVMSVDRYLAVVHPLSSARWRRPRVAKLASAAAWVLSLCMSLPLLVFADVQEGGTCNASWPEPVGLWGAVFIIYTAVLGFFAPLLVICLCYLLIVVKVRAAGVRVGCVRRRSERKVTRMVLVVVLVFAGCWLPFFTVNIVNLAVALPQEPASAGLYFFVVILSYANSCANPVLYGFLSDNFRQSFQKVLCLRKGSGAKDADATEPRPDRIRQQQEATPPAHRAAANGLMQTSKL

[5] = Solubility in phosphate buffer at pH 6.5 by lyophilization solubility assay; format: physicochemical
In short: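 Lyophilized DMSO stock solutions redissolved in 50 mM phosphate buffer, pH 6.5; solubility read spectrophotometrically.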

[6] = sPermeability by PAMPA; format: ADME; conditions: read-out: permeability
In short: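 Parallel artificial membrane permeation; Pe categorized as low (<0.1), medium (0.1–1.0) or high (>1.0).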

[7] = Terminal half-life in Wistar rat administered as single dose; format: ADME, organism-based; conditions: in vivo, read-out: beta t1/2 (converted)
[8] = Oral bioavailability in Wistar rat administered as single dose; format: ADME, organism-based; conditions: in vivo
[9] = Clearance in Wistar rat administered as single dose; format: ADME, organism-based; conditions: in vivo
[10] = Volume of distribution at steady state in Wistar rat administered as single dose; format: ADME, organism-based; conditions: in vivo, read-out: Vdss
[11] = Dissociation constant, pKa by spectrophotometry; format: physicochemical
[12] = Octanol-TAPSO partition coefficient, log D at pH 7.4 by spectrophotometry; format: physicochemical; conditions: octanol/TAPSO buffer
In short: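 Spectrophotometric log D in 1-octanol/50 mM TAPSO buffer, pH 7.4, containing 5% (v/v) DMSO.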

Homo sapiens = organism: Homo sapiens; assay: Selectivity ratio of Ki for human histamine H1 receptor to Ki for human SST5 receptor
Histamine H1 receptor = Histamine H1 receptor (Homo sapiens, UniProt P35367); assay: Binding affinity to human histamine H1 receptor
Chain of Histamine H1 receptor (P35367 whole entry): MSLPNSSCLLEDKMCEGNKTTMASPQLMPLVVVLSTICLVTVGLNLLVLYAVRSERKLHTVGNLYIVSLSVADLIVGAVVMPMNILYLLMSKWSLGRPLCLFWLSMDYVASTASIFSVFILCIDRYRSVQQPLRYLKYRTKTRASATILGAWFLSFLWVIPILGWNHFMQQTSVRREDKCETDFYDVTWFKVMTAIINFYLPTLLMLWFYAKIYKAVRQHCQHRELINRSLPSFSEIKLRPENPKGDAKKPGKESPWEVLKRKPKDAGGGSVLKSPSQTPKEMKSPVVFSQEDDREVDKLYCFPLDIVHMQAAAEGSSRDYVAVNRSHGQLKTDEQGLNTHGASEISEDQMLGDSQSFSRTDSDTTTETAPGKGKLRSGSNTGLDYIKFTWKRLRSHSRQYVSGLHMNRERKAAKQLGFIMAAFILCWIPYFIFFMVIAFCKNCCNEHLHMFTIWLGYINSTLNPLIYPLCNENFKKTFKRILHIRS

Chain of Somatostatin receptor type 2 (P30874 whole entry): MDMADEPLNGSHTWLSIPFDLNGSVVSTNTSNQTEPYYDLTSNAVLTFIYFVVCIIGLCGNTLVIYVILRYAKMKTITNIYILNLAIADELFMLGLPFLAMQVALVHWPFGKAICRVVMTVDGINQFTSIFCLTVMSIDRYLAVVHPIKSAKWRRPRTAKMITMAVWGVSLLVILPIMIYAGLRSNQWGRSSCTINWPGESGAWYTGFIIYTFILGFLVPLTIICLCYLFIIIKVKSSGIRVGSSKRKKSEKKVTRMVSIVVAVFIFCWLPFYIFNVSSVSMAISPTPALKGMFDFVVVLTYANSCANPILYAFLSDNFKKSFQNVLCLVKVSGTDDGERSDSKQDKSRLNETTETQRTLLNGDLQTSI

SMILES	Ki [1] [µM]	Ki [2] [µM]	Ki [3] [µM]	Ki [4] [µM]	solubility [5] [µg/mL]	Papp [6] [×10⁻⁶ cm/s]	half-life [7] [h]	bioavailability [8] [%]	clearance [9] [mL/min/kg]	Vd [10] [L/kg]	pKa [11]	logD [12]	Ratio Ki (Homo sapiens)	Ki (Histamine H1 receptor) [µM]
CCOc1cc(NCc2cccc(Nc3nc4ccccc4s3)c2)ccc1OC	> 10	> 10	> 10	> 1	–	–	–	–	–	–	–	–	–	–
CCOc1cc(CN2CCC(Nc3nc4ccc(Cl)cc4s3)CC2)ccc1OC	> 10	> 10	> 10	0.361	–	–	–	–	–	–	–	–	–	–
CCOc1cc(NC2CCC(NCc3nc4ccccc4s3)CC2)ccc1OC (stereo not drawn)	> 10	> 10	> 10	> 1	–	–	–	–	–	–	–	–	–	–
CCOc1cc(CN2CCC(Nc3nc4cc([N+](=O)[O-])ccc4o3)CC2)ccc1OC	> 10	> 10	> 10	0.252	–	–	–	–	–	–	–	–	–	–
CCOc1cc(CN2CCC(Nc3nc4ccc(Cl)cc4o3)CC2)ccc1Cl	> 10	> 10	> 10	0.239	44 (≈ 105 µM)	4.81	2.6	33	37	4.6	–	–	–	–
CCOc1cc(CN2CCC(Nc3nc4cc(NS(=O)(=O)c5cn(C)cn5)ccc4o3)CC2)ccc1OC	> 10	> 10	> 10	0.175	> 720	0.49	1.5	2	41	2.2	7.91	1.48	–	–
CCNc1cc(CN2CCC(Nc3nc4ccccc4o3)CC2)ccc1OC	> 10	> 10	> 10	0.371	–	–	–	–	–	–	–	–	–	–
CCOc1cc(NC2CCC(Nc3nc4ccccc4s3)CC2)ccc1OC (stereo not drawn)	> 10	> 10	> 10	> 1	–	–	–	–	–	–	–	–	–	–
COc1ccc(CN2CCC(Nc3nc4ccccc4o3)CC2)cc1OC1CCCC1	> 10	> 10	> 10	–	–	–	–	–	–	–	–	–	–	–
COc1ccc(CN2CCC(Nc3nc4ccccc4o3)CC2)cc1OCCF	> 10	> 10	> 10	0.487	–	–	–	–	–	–	–	–	–	–
CCOc1cc(CN2CCC(Nc3nc4ncccc4o3)CC2)ccc1OC	> 10	> 10	> 10	> 1	–	–	–	–	–	–	–	–	–	–
CCOc1cc(CN2CCC(Nc3nc4ccccc4o3)CC2)ccc1F	> 10	> 10	> 10	–	> 452	4.33	–	–	–	–	7.79	3.63	4.3	0.826
CCOc1cc(CN2CCC(Nc3nc4cc(S(=O)(=O)N(C)C)ccc4o3)CC2)ccc1OC	> 10	> 10	> 10	0.226	–	–	–	–	–	–	–	–	–	–
CCOc1cc(CN2CCC(Nc3nc4ccccc4o3)CC2)cc(OCC)c1F	> 10	> 10	> 10	0.178	–	–	–	–	–	–	–	–	–	–
CCOc1cc(CN2CCC(Nc3nc4ccncc4o3)CC2)ccc1OC	> 10	> 10	> 10	0.72	–	–	–	–	–	–	–	–	–	–
CCOc1cc(CN2CCC(Nc3nc4ccccc4o3)CC2)ccc1OC(C)C	> 10	> 10	> 10	> 1	–	–	–	–	–	–	–	–	–	–
CCOc1cc(CN2CCC(Nc3nc4cc(OC(F)(F)F)ccc4o3)CC2)ccc1OC	> 10	> 10	> 10	0.354	–	–	–	–	–	–	–	–	–	–
CCOc1cc(CN2CCC(Nc3nc4cccnc4o3)CC2)ccc1OC	> 10	> 10	> 10	0.633	–	–	–	–	–	–	–	–	–	–
COc1ccc(CN2CCC(Nc3nc4ccccc4o3)CC2)cc1OC	> 10	> 10	> 10	0.472	–	–	–	–	–	–	–	–	–	–
CCOc1cc(CN2CCC(Nc3nc4ccccc4o3)CC2)ccc1OC1CC1	> 10	> 10	> 10	0.537	–	–	–	–	–	–	–	–	–	–
CCOc1cc(CN2CCC(Nc3nc4cccnc4s3)CC2)ccc1OC	> 10	> 10	> 10	0.309	–	–	–	–	–	–	–	–	–	–
CCOc1cc(CN2CCC(Nc3nc4cc(Cl)c(S(N)(=O)=O)cc4o3)CC2)cc(OCC)c1F	> 10	> 10	> 10	0.252	32 (≈ 60.7 µM)	2.45	–	–	–	–	7.61	2.78	–	–
CCOc1cc(CN2CCC(Nc3nc4ccccc4o3)CC2)ccc1C	> 10	> 10	> 10	–	–	–	–	–	–	–	–	–	–	–
